From ChEMBL document CHEMBL4513216, “Probing the Open Global Health Chemical Diversity Library for Multistage-Active Starting Points for Next-Generation Antimalarials” (ACS Infect Dis, 2020)

Test: Toxicity liver stage against HepG2, at 10uM
Assay type: cell-based
Design: test concentration 10 uM, cell line HepG2-A16-CD81EGFP
Settings: human, HepG2-A16-CD81EGFP cells; read-out: INHIBITION
Method in brief: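 Uninfected HepG2-A16-CD81EGFP cells, 3 × 10^3 per well, 1536-well, plated on prespotted compound at 10 μM final, parasite-free screening media added to match infected plates; puromycin 10 μM positive, DMSO 0.5% negative; run in parallel with 48 h PbLuc assay at 37 °C, 5% CO2; viability by CellTiter-Glo luminescence, normalized to controls.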

Row | Structure (SMILES) | cytotoxicity at 10 µM [%]
1 | O=C(NCCCN1CCCC1=O)Nc1ccc(Br)cc1Cl | -2.18
2 | COc1ccc(CCCN(C)C(=O)c2cc(C(C)=O)c[nH]2)cc1OC | 2.24
3 | CN1C[C@@H](N)C[C@H]1c1nc(-c2ccc3c(c2)OCO3)no1 | -3.75
4 | O=C(NCC1CCOCC1)c1cc(-c2ccc3c(c2)CCO3)n[nH]1 | 2.63
5 | CC1CCCN(C(=O)c2nnn(-c3ccc(C(F)(F)F)cc3)n2)C1 (stereo not drawn) | -3.43
6 | COCCN(C)C(=O)c1nc2c(s1)CCCN2C | -143
7 | COCCN(C)C(=O)c1nc2c(s1)CCCN2c1ncccn1 | -131
8 | CCS(=O)(=O)N1CC[C@@H]2[C@H](COCC3CC3)CN(C)C(=O)[C@@H]2CC1 | -4.79
9 | CS(=O)(=O)N1CCc2sc(C(=O)NCCc3ccccn3)cc21 | -0.464
10 | CC1CCc2nc(O)c(C(=O)NCCCN3CCN(C)CC3)cc2C1 (stereo not drawn) | -11.6
11 | Cc1csc(CCNC(=O)c2cc3c(nc2O)CCC(C)C3)n1 (stereo not drawn) | -3.91
12 | O=C(Cc1ccsc1)NCC1OCCc2cn(CC3CC3)nc21 (stereo not drawn) | 9.77
13 | Cc1nc(=O)c2ccccc2n1C1=CCN(CC(=O)N2CCCC2)CC1 | -7.45
14 | NC(=O)c1cnc(NC2CC2)nc1CCNC(=O)Cc1ccccc1 | 4.44
15 | Cc1nc(C(=O)N2CCOC(Cc3ccccc3)C2)co1 (stereo not drawn) | -3.24
16 | NCCn1nc(C2CCN(Cc3ccccc3Cl)C2)c2nccnc21 (stereo not drawn) | -14.9
17 | CN(CCCOc1ccccc1)S(=O)(=O)N1CCOCC1 | 4.38
18 | CC(SCCC(=O)NC(N)=O)c1c(F)cccc1F (stereo not drawn) | 6.93
19 | CC(C)CC1(C(=O)NCc2nncn2C2CC2)CCC1 | -1.22
20 | CS(=O)(=O)NCc1ccc(C(=O)NCc2ccc3c(c2)CCC3)o1 | -5.61
21 | Cc1noc(CCCC(=O)N(CC2CCOC2)C2CC2)n1 (stereo not drawn) | 13
22 | CN(c1ncccc1C#N)C1CCN(CCc2ccccn2)CC1 | 0.926
23 | Cc1ccc(S(C)(=O)=O)cc1NCC(=O)NCCC1=CCCCC1 | 0.846

Row | Structure (SMILES) | cytotoxicity at 10 µM [%]
24 | CC(C)(C)CC(NC(=O)N1CCS(=O)(=O)CC1)C(F)(F)F (stereo not drawn) | 0.106
25 | CC(C)(C)CC(NC(=O)N1CCC(C(N)=O)CC1)C(F)(F)F (stereo not drawn) | -1.14
26 | Cn1cnnc1CNC(=O)c1ccc(Br)cc1O | -4.06
27 | O=C(NCCOc1ccc(F)cc1)C1CCCN(C(=O)C2CC2)C1 (stereo not drawn) | 0.856
28 | CCOc1ccc(Cl)cc1CCNC(=O)Cn1ccccc1=O | 8
29 | O=C(c1coc(-c2ccccc2)n1)N1CCCC1 | 5.47
30 | Cc1cc(S(=O)(=O)N2CC[C@@H](O)C2)c(Cl)cc1F | -8.59
31 | Cc1cccc(C(=O)NCC2CCS(=O)(=O)C2)n1 (stereo not drawn) | -6.21
32 | CC(C)c1nc(C2CCCN(C(=O)CS(=O)(=O)C(C)C)C2)no1 (stereo not drawn) | 8.75
33 | Cc1nc(NC(=O)C(C)N2CCN(c3ncccn3)CC2)sc1C (stereo not drawn) | 4.79
34 | Cc1nn(C)c(N2CCCN(C)CC2)c1CNC(=O)C(C)(C)C | -12
35 | CN(Cc1ccncc1)Cc1nccn1Cc1ccccc1 | 12.5
36 | CCc1cccc(NC(=O)NC2CCc3nc(C)nn3C2)c1 (stereo not drawn) | -12.5
37 | CN1CC(C(=O)NC(C)(C)CNC(=O)OC(C)(C)C)CC1=O (stereo not drawn) | -3.88
38 | O=S(=O)(c1ccc(F)cc1)N1CCN(CCCn2ccnc2)CC1 | -5.63
39 | O=C(NC1CCS(=O)(=O)C1)c1ccc(-c2ccc(F)cc2)s1 (stereo not drawn) | -2.32
40 | Cc1cc(CNC(=O)C2CCCN2C(=O)OC(C)(C)C)no1 (stereo not drawn) | -4.12
41 | O=C(NC1CC1)C1CCCN1c1ncnc2ccsc12 (stereo not drawn) | -5.2
42 | CC(C)CC(C#N)NC(=O)COC1CCCCC1 (stereo not drawn) | 5.42
43 | Cc1ccc(CCNC(=O)c2cccnc2)o1 | -0.996
44 | O=C(NCCNc1ccc(Br)cn1)c1ccc(O)cc1 | 0.612
45 | Cc1n[nH]c(C2CN(C(=O)c3ccn(C)c(=O)c3)CCO2)n1 (stereo not drawn) | -5.3
46 | CC(=O)NC(c1cc(F)ccc1F)C1CC1 (stereo not drawn) | -1.99

Row | Structure (SMILES) | cytotoxicity at 10 µM [%]
47 | Cc1cccc(C(=O)N2CCN(CCOC(C)C)CC2)n1 | -0.0394
48 | NC(=O)CCSc1n[nH]c(-c2ccc3c(c2)CCC3)n1 | -0.302
49 | CC(C)N(Cc1ccccc1)Cc1csc(-c2ncccn2)n1 | 7.76
50 | CC(=O)N(CCc1nc(-c2cc(C(N)=O)co2)cs1)C(C)C | -4.91
51 | CC1(c2ccc(Br)cc2)CC(=O)N(CCC(N)=O)C1=O (stereo not drawn) | -3.74
52 | Cc1ccc(CN(C)C)cc1NC(=O)C1CC1 | 1.32
53 | CNC(=O)COc1c(C(C)=O)ccc(Cl)c1Cl | -0.769
54 | CCN(CCNC(=O)C1CCN(C(C)=O)CC1)c1ccccc1C | -6.19
55 | CN(C)c1ccc(NC(=O)N2CCCC2c2ccsc2)cn1 (stereo not drawn) | -7.81
56 | CCc1noc(CS(=O)(=O)c2cccc(OC)c2)n1 | 6.7
57 | CN(C)c1ccc(NC(=O)N2CCCCC2c2ncc[nH]2)cn1 (stereo not drawn) | -1.78
58 | O=C(CCc1ccco1)Nc1ncn(CC(=O)N2CCCCCC2)n1 | -2.29
59 | c1csc(-c2noc(CC3CCCO3)n2)c1 (stereo not drawn) | -3.37
60 | Cc1ccc(OCC(=O)NCc2ccccc2F)nc1 | -12
61 | CC[C@H](C)Nc1nccc(-c2cnc3sccn3c2=O)n1 | -8.72
62 | O=C(Nc1nc(-c2ccccc2)ns1)N1CCC(F)CC1 | -137
63 | CCc1nc(N2CCC3(CC2)OCCCC3O)ncc1C (stereo not drawn) | 7.41
64 | Cc1ccc2c(c1)CN(CC(=O)NCCc1ccc(F)cc1)CC(C)O2 (stereo not drawn) | 1.54
65 | COCC1CCN(C(=O)c2cn(Cc3ccccc3C(F)(F)F)nn2)C1 (stereo not drawn) | 6.86
66 | Cc1ccc2c(c1)c(CNC(=O)C1CCN(C(=O)C3CC3)CC1)nn2C | -0.687
67 | CCn1c(C2CCCN(Cc3ccc(OC)c(C)c3C)C2)nn(C)c1=O (stereo not drawn) | 5.52
68 | CCCn1ncc(C(=O)N2CCN(C(=O)c3ccc[nH]3)CC2)c1C | -151
69 | CCn1nc(C)c(C(C)Nc2cc(C3CCNCC3)nc(C)n2)c1C (stereo not drawn) | 2.38

Row | Structure (SMILES) | cytotoxicity at 10 µM [%]
70 | COc1nccnc1N1CCN(Cc2ccc(F)cc2)C(=O)C1 | 1.27
71 | CCCOCCn1ncc(N2CCCC2)cc1=O | -10.7
72 | CCc1cc(CN(C)C(=O)c2cnn[nH]2)on1 | 7.48
73 | CCOCC(=O)N1CCC(c2nc(-c3cccnn3)no2)CC1 | -3.3
74 | Cn1c(-c2ccccc2Cl)nc2cc(C(=O)NCC3(CO)CC3)cnc21 | -4.33
75 | COc1ccnc(CNc2cc(C3CC3)ncn2)c1 | -7.64
76 | CN(Cc1cc(-c2ccccc2)no1)Cc1nccn1C | -2.27
77 | O=C(N1CCOCC1)N1CC[C@@](O)(c2ccccc2)[C@H]2CCCC[C@@H]21 | -1.11
78 | CN(C)CC(C)(C)CN1CCC(c2ccnc(-c3cccc(O)c3)c2)C1 (stereo not drawn) | 3.36
79 | CCNc1ccnc(NCc2cn3nc(C)sc3n2)n1 | -3.41
80 | Cc1cc(C)n(CC(C)NCc2nncn2C2CCCCC2)n1 (stereo not drawn) | -3.26
81 | CO[C@H]1CN(C(=O)c2ccc(-c3cc[nH]n3)cc2)CC[C@H]1N | 5.29
82 | CCC(=O)c1ccc(OCC(=O)NC(C)c2nnn[nH]2)cc1 (stereo not drawn) | -1.62
83 | CN(CCN1CCCCCC1)C(=O)c1c(O)cccc1O | -7.08
84 | CCCOC(C)C(=O)N1CCC(O)(c2ccc3nc(C)ccc3c2)CC1 (stereo not drawn) | 1.12
85 | O=C(Nc1ccc(S(=O)(=O)Nc2c(F)cccc2F)cc1)N1CCCC1 | 5.66
86 | O=C(c1ccc(C2CCCO2)s1)N1CCOCC1 (stereo not drawn) | 10.3
87 | CCOC(=O)C1CCCN(c2ccc(-c3nc(C)no3)cn2)C1 (stereo not drawn) | -3.74
88 | Cc1cc(C(=O)N2CCCC(C)C2)ccc1NCC(=O)N1CCOCC1 (stereo not drawn) | -0.153
89 | Cc1ccc(NC2CCN(C(=O)CCc3nccs3)CC2)nn1 | -9.93
90 | Cc1ccc(-c2nnc(CN3CCCC(Cn4cncn4)C3)o2)cc1 (stereo not drawn) | -9.07
91 | Cc1cnn(CC(=O)NCC2CCN(c3cc(Cl)ccc3C)C2)c1 (stereo not drawn) | -3.92
92 | CC(O)CN1CCC(CNCc2ccccc2Cl)CC1 (stereo not drawn) | -11.9

Row | Structure (SMILES) | cytotoxicity at 10 µM [%]
93 | Cc1nn(C)c(C)c1C1CCCN1CC(=O)Nc1ccc(Cl)cn1 (stereo not drawn) | -7.1
94 | CC(C)Oc1ncccc1CNC(=O)c1ccccn1 | -21.3
95 | CCc1n[nH]c(C2CN(C(=O)c3cnc(C)nc3CC)CCO2)n1 (stereo not drawn) | -3.39
96 | Cc1cc(C)n(CC2CN(Cc3nc(C)c(C)o3)CCO2)n1 (stereo not drawn) | 4.17
97 | COc1ccnc(N2CCN(C(=O)Cc3ccsc3)CC2)n1 | -3
98 | COc1c(CNCC(O)c2cccc(F)c2)c(C)nn1C (stereo not drawn) | -6.41
99 | CC(C(=O)Nc1ccnn1C(C)C)N1CCCN(c2nccs2)CC1 (stereo not drawn) | -9.39
100 | Cc1ccc(CN(C)Cc2nc3c(cnn3C)c(=O)[nH]2)o1 | -0.972
101 | O=C1CCC2(CCC(NC3CCOCC3)CC2)N1Cc1ccccc1 (stereo not drawn) | -0.0368
102 | O=C(CN1CC(c2nc(C3CC3)no2)C1)NCc1ccc(F)cc1 | 0.291
103 | Cc1ccc(CN2CCCn3cnc(COCC4CC4)c3C2)o1 | 8.82
104 | c1cnc(N2CCOCC3(CN(Cc4ccsc4)CCO3)C2)nc1 (stereo not drawn) | 5.83
105 | CC(C)n1cnc2c1C(C(=O)N1CCOCC1)N(CC1CC1)CC2 (stereo not drawn) | 7.98
106 | Cc1cnc(N2CCC3(C2)C(=O)N(C)CCN3Cc2cccnc2)nc1 (stereo not drawn) | -6.98
107 | CC(C)(CNCc1ccc(OCc2cscn2)cc1)C(N)=O | -137
108 | CCOCC1CN(C(=O)c2ccncc2)Cc2nn(C)cc21 (stereo not drawn) | -5.82
109 | O=C(C1CC1)N1CC[C@@H]2[C@H](CC1)N(Cc1cccnc1)CCS2(=O)=O | -1.84
110 | c1c(CN2CCCCC2)nc2n1CCNC2 | 3.91
111 | O=C(C1CCC1)N1C[C@H]2CC[C@@H](C1)N(S(=O)(=O)c1ccccc1)C2 | -10
112 | O=C1CCC2(CCC(NC(=O)NCc3ccccc3)CC2)N1 (stereo not drawn) | -0.0957
113 | O=C(c1cccnc1)N1C[C@H]2CC[C@@H](C1)N(Cc1cccc(Cl)c1F)C2 | -9.24
